Values after ≈ are worked out from the molar mass of the structure shown. Active and inactive are the calls of the source. The rule behind the calls is not given here.
Legend:
Rattus norvegicus [1] = experiment: In vivo agonist activity at PTHR1 in Crl:CD(SD) rat TPTX model assessed as increase in serum calcium levels at 9 nmol/kg, sc administered as single dose measured after 24 hrs by o-cresolphthalein complexone method; assay type: functional, organism-based
Method in brief: (§1)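 Female 6-week-old Crl:CD(SD) rats after surgical TPTX; those with serum Ca <8.0 mg/dl at day 5 were used, and treatment began day 6. Single sc dose of hPTH(1-34) at 9 nmol/kg, or phosphate-citrate buffer pH 6.0 vehicle, n=5 per group. Jugular blood taken under isoflurane before dosing and at 0.5–24 h. Serum Ca measured by o-CPC, Pi by xanthine oxidase. Mean ± SEM.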

Rattus norvegicus [2] = experiment: In vivo agonist activity at PTHR1 in Crl:CD(SD) rat TPTX model assessed as decrease in serum phosphorus levels 9 nmol/kg, sc administered as single dose measured after 24 hrs by xanthine oxidase method; assay type: functional, organism-based; method in brief: as §1
LLC-PK1 = experiment: Induction of cAMP production in porcine LLC-PK1 cells after 20 mins by enzyme immunoassay; assay type: functional, cell-based; settings: Sus scrofa
Method in brief: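 Counter-screen on parent LLC-PK1 cells lacking hPTHR1. Conditions match the HKRK-B7 assay: 20 min at 37°C in IBMX-containing assay medium, then cAMP read by EIA.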

[3] = target: T1, Parathyroid hormone/parathyroid hormone-related peptide receptor (Homo sapiens) (UniProt Q03431); experiment: (§2) Agonist activity at human PTHR1 expressed in HKRKB7 cells assessed as accumulation of intracellular cAMP after 20 mins by enzyme immunoassay; assay type: functional, cell-based
T1 sequence (whole entry): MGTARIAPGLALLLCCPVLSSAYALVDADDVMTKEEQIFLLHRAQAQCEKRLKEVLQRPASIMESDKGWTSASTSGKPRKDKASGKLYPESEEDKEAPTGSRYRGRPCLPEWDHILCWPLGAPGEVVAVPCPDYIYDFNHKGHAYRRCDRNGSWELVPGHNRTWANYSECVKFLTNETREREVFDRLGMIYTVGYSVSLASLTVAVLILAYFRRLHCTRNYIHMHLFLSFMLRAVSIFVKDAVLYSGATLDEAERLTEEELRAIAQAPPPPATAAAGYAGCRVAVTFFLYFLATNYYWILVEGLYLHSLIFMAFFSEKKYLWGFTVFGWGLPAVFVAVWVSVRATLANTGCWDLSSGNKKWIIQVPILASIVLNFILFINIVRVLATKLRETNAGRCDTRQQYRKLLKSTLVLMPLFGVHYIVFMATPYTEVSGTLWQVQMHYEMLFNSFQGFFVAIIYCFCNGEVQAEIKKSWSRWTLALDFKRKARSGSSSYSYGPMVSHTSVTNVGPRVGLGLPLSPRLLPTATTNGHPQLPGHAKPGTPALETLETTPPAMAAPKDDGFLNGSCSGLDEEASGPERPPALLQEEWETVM
Method in brief: (§3)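 HKRK-B7 cells (LLC-PK1 stably expressing hPTHR1), 1.0 x 10^3 per well, seeded overnight, then exposed to serially diluted compound in McCoy's 5A with 2 mg/ml BSA, 1 mmol/l IBMX and 2 mmol/l HEPES for 20 min at 37°C. Cells washed, frozen, lysed in 50 mmol/l HCl, cAMP read by EIA.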

[4] = target: T1, Parathyroid hormone/parathyroid hormone-related peptide receptor (Homo sapiens); experiment: Agonist activity at human PTHR1 expressed in HKRKB7 cells assessed as accumulation of intracellular cAMP at 1 mM after 20 mins by enzyme immunoassay relative to human PTH (1 to 34 residues); assay type: functional, cell-based; method in brief: as §3
[5] = Solubility of the compound in PBS at pH 6.5 at 1 mM by HPLC-UV analysis; assay type: physicochemical; settings: for solubility at 1000 µM: PBS, pH 6.5; for solubility: buffer, pH 6.5, 1000 µM, BLD = below limit of detection
Method in brief: (§4)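 A 1 mM DMSO stock (50 µL) was freeze-dried, then the residue taken up in 50 mM PBS pH 6.5 or FaSSIF pH 6.5. Sonicated 10 min, shaken 2 h, centrifuged, filtered. Filtrate concentration determined by HPLC-UV against each compound's calibration curve.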

[6] = Solubility of the compound in FaSSIF at 1 mM by HPLC-UV analysis; assay type: physicochemical; settings: for solubility at 1000 µM: FaSSIF; method in brief: as §4
[7] = Intrinsic clearance in human liver microsomes assessed per mg protein at 1 uM after 30 mins in presence of NADPH by LC-MS/MS analysis; assay type: ADME, microsome; settings: read-out: CLH
[8] = target: T2, Parathyroid hormone/parathyroid hormone-related peptide receptor (Homo sapiens, UniProt Q03431); experiment: as §2; assay type: functional, cell-based; method in brief: as §3
T2 sequence (Q03431 whole entry): T1 sequence (whole entry)

[9] = Intrinsic clearance in human liver microsomes assessed per mg protein at 1 uM after 30 mins in absence of NADPH by LC-MS/MS analysis; assay type: ADME, microsome; settings: liver microsomes, read-out: CLH

SMILES	Activity (LLC-PK1)	EC20 [3]	Activity [4]	microsomal CLint at 1 µM [7]	EC50 [8]	further results
CC[C@H](C)[C@H](NC(=O)[C@H](CCC(=O)O)NC(=O)[C@H](CO)NC(=O)[C@@H](NC(=O)[C@@H](N)CO)C(C)C)C(=O)N[C@@H](CCC(N)=O)C(=O)N[C@@H](CC(C)C)C(=O)N[C@@H](CCSC)C(=O)N[C@@H](Cc1cnc[nH]1)C(=O)N[C@@H](CC(N)=O)C(=O)N[C@@H](CC(C)C)C(=O)NCC(=O)N[C@@H](CCCCN)C(=O)N[C@@H](Cc1cnc[nH]1)C(=O)N[C@@H](CC(C)C)C(=O)N[C@@H](CC(N)=O)C(=O)N[C@@H](CO)C(=O)N[C@@H](CCSC)C(=O)N[C@@H](CCC(=O)O)C(=O)N[C@@H](CCCNC(=N)N)C(=O)N[C@H](C(=O)N[C@@H](CCC(=O)O)C(=O)N[C@@H](Cc1c[nH]c2ccccc12)C(=O)N[C@@H](CC(C)C)C(=O)N[C@@H](CCCNC(=N)N)C(=O)N[C@@H](CCCCN)C(=O)N[C@@H](CCCCN)C(=O)N[C@@H](CC(C)C)C(=O)N[C@@H](CCC(N)=O)C(=O)N[C@@H](CC(=O)O)C(=O)N[C@H](C(=O)N[C@@H](Cc1cnc[nH]1)C(=O)N[C@@H](CC(N)=O)C(=O)N[C@@H](Cc1ccccc1)C(=O)O)C(C)C)C(C)C	–	–	–	–	–	Activity (Rattus norvegicus [1]): Active; Activity (Rattus norvegicus [2]): Active
O=C1NC(C2CCCCC2)=NC12CCN(S(=O)(=O)c1cccc3ccccc13)CC2	inactive	220 µM	–	–	–	–
O=C1NC(c2ccc(Cl)cc2)=NC12CCN(S(=O)(=O)c1cccc(Cl)c1)CC2	inactive	–	22%	–	–	–
O=C1NC(C2CCCCC2)=NC12CCN(S(=O)(=O)CCc1ccccc1)CC2	inactive	240 µM	–	–	–	–
O=C1NC(c2ccccc2Cl)=NC12CCN(S(=O)(=O)c1cccc(Cl)c1)CC2	inactive	–	18%	–	–	–
Cc1cc(N(C)C(N)=O)cc(C)c1CCS(=O)(=O)N1CCC2(CC1)N=C(C1CCCCC1)NC2=O	inactive	8.1 µM	–	23 µL/min/mg	67 µM	solubility at 1000 µM [5]: 290 µg/mL (≈ 576 µM); solubility at 1000 µM [6]: 450 µg/mL (≈ 893 µM)
Cc1cc(N2CCNC2=O)cc(C)c1CCS(=O)(=O)N1CCC2(CC1)N=C(C1CCCCC1)NC2=O	inactive	240 µM	–	62 µL/min/mg	> 1000 µM	microsomal CLint at 1 µM [9]: 3.4 µL/min/mg; solubility [5]: Bld; solubility ([6]; simulated gi fluid, 1000 µM, BLD = below limit of detection): Bld
CC(=O)Nc1ccc(CCS(=O)(=O)N2CCC3(CC2)N=C(C2CCCCC2)NC3=O)c(C)c1	inactive	11 µM	–	46 µL/min/mg	50 µM	microsomal CLint at 1 µM [9]: 33 µL/min/mg; solubility at 1000 µM [5]: 280 µg/mL (≈ 590 µM); solubility at 1000 µM [6]: 400 µg/mL (≈ 843 µM)
C[C@H]1CC[C@H](C2=NC3(CCN(S(=O)(=O)c4cccc(Cl)c4)CC3)C(=O)N2)CC1	inactive	–	35%	–	–	–
O=C1NC(c2ccccc2)=NC12CCN(S(=O)(=O)c1cccc(Cl)c1)CC2	inactive	–	1.9%	–	–	–
O=C1NC(c2ccc(Cl)cc2Cl)=NC12CCN(S(=O)(=O)CCc1cccc3ccccc13)CC2	inactive	150 µM	–	–	–	–
O=C1NC(C2CCCCC2)=NC12CCN(S(=O)(=O)CCc1cccc3ccccc13)CC2	inactive	15 µM	–	300 µL/min/mg	–	solubility [5]: Bld; solubility at 1000 µM [6]: 3.1 µg/mL (≈ 6.83 µM)
O=C1NC(C2CCCCC2)=NC12CCN(S(=O)(=O)CCc1ccncc1)CC2	inactive	> 1000 µM	–	–	–	–
O=C1NC(c2ccc(Cl)cc2Cl)=NC12CCN(S(=O)(=O)c1cccc(Cl)c1)CC2	inactive	530 µM	23%	–	> 1000 µM	–
O=C(O)c1ccc(C2=NC3(CCN(S(=O)(=O)c4cccc(Cl)c4)CC3)C(=O)N2)cc1	inactive	–	1.3%	–	–	–
O=C1NC(C2CCCCC2)=NC12CCN(S(=O)(=O)Cc1ccccc1)CC2	inactive	> 1000 µM	–	–	–	–
O=C1NC(C2CCCCC2)=NC12CCN(S(=O)(=O)c1cccc(Cl)c1)CC2	inactive	140 µM	45%	–	–	–
O=C1NC(c2ccncc2)=NC12CCN(S(=O)(=O)c1cccc(Cl)c1)CC2	inactive	–	1%	–	–	–
Cc1ccccc1CCS(=O)(=O)N1CCC2(CC1)N=C(C1CCCCC1)NC2=O	inactive	30 µM	–	100 µL/min/mg	> 1000 µM	solubility at 1000 µM [5]: 11 µg/mL (≈ 26.3 µM); solubility at 1000 µM [6]: 15 µg/mL (≈ 35.9 µM)
CC(=O)Nc1cc(C)c(CCS(=O)(=O)N2CCC3(CC2)N=C(C2CCCCC2)NC3=O)c(C)c1	inactive	6.4 µM	–	39 µL/min/mg	26 µM	microsomal CLint at 1 µM [9]: 18 µL/min/mg; solubility at 1000 µM [5]: 8 µg/mL (≈ 16.4 µM); solubility at 1000 µM [6]: 38 µg/mL (≈ 77.8 µM)

From ChEMBL document CHEMBL4190402, “Development of a Novel Human Parathyroid Hormone Receptor 1 (hPTHR1) Agonist (CH5447240), a Potent and Orally Available Small Molecule for Treatment of Hypoparathyroidism” (J Med Chem, 2018)
